Key:
Histamine H3 receptor [1] = molecular target: T1, Histamine H3 receptor (Homo sapiens, UniProt Q9Y5N1); assay: Displacement of [125I]iodoproxyfan from human recombinant histamine H3 receptor expressed in CHO-K1 cells; format: cell-based
How it was run: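 Stably transfected CHO-K1 cells washed and harvested in PBS, homogenized in ice-cold 50 mmol/L Na2HPO4/KH2PO4 pH 7.5. Membranes pelleted at 23,000g. Membranes incubated 60 min at 25 °C with 25 pmol/L [125I]iodoproxyfan ± competitor, in triplicate. Stopped by ice-cold medium and filtration through PEI-soaked glass fibre filters; gamma counting. Nonspecific binding defined with imetit. Ki by Cheng-Prusoff; mean of at least triplicate experiments.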

Mus musculus = assay: Antagonist activity at histamine H3 receptor in po dosed Swiss mouse cerebral cortex assessed as Ntau-methylhistamine level after 90 mins by radioimmunoassay; format: functional; conditions: 1.5 h
How it was run: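 Swiss mice fasted 24 h, then dosed orally. Decapitated 90 min later; cerebral cortex homogenized in 10 vol ice-cold 0.4 M perchloric acid. Nτ-methylhistamine measured by radioimmunoassay. Response related to the maximal rise produced by ciproxifan 3 mg/kg po. At least triplicate experiments; ED50 calculated as mean with SEM.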

Histamine H3 receptor [2] = molecular target: T1, Histamine H3 receptor
Histamine H3 receptor [3] = molecular target: T1, Histamine H3 receptor; assay: Displacement of [3H](R)-alpha-methylhistamine from human histamine H3 receptor expressed in rat C6 cells; format: cell-based

T1 sequence (Q9Y5N1 whole entry): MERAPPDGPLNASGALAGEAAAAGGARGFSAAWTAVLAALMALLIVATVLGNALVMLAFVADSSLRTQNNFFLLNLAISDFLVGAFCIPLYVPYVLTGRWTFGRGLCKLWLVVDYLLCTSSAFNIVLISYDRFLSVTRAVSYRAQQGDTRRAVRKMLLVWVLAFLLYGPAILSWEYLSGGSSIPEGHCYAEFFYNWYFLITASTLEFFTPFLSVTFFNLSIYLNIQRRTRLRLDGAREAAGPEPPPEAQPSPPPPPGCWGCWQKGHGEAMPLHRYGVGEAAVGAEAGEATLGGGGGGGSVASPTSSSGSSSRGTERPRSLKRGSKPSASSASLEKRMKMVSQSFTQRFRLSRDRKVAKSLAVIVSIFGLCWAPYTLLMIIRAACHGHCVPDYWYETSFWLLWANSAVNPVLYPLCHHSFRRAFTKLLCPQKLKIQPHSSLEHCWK

`Clc1ccc(OCCN2CCC(N3CCCCC3)CC2)cc1` was tested, and the Ki (Histamine H3 receptor [1]; read-out: Ki) was 0.176 µM.
`c1ccc(COCCCc2c[nH]cn2)cc1` [PROXYFAN] gave an ED50 (Mus musculus) of over 10 mg/kg and a Ki (Histamine H3 receptor [1]; read-out: pKi (converted)) of 0.00251 µM.
With `Clc1cccc(OCCN2CCC(N3CCCCC3)CC2)c1` the Ki (Histamine H3 receptor [1]; read-out: Ki) was 0.235 µM.
With `CCCC1CCN(CCCOCCCc2ccccc2)CC1` the ED50 (Mus musculus) was over 10 mg/kg and the Ki (Histamine H3 receptor [1]; read-out: Ki) was 0.249 µM.
`c1ccc(CCCOCCCN2CCC3CCCCC3C2)cc1` (centres undefined) showed an ED50 (Mus musculus) of over 10 mg/kg and a Ki (Histamine H3 receptor [1]; read-out: Ki) of 0.393 µM.
For `CCCCC1CCN(CCCOCCCc2ccccc2)CC1`, the ED50 (Mus musculus) was over 10 mg/kg and the Ki (Histamine H3 receptor [1]; read-out: Ki) was 0.274 µM.
`Clc1ccc(CCCOCCCN2CCCCC2)cc1` [PITOLISANT] was tested, and the ED50 (Mus musculus) was 1.6 mg/kg.
`CNC(=O)c1ccc(Oc2ccc3c(c2)CCN(C2CCC2)CC3)nc1` gave a pKb (Histamine H3 receptor [2]) of 9.3.
In the case of `CC(C)(C)c1ccc(OCCCN2CCC(N3CCCCC3)CC2)cc1`, the ED50 (Mus musculus) is reported as over 20 mg/kg and the Ki (Histamine H3 receptor [1]; read-out: Ki) is reported as 0.1 µM.
`Cc1ccc(OCCN2CCC(N3CCCCC3)CC2)cc1` was tested, and the Ki (Histamine H3 receptor [1]; read-out: Ki) was 0.3 µM.
Work on `Clc1ccc(OCCCN2CCC(N3CCCCC3)CC2)cc1` yielded an ED50 (Mus musculus) of over 20 mg/kg and a Ki (Histamine H3 receptor [1]; read-out: Ki) of 0.165 µM.
Work on `c1ccc(CCCOCCCN2CCc3ccccc3C2)cc1` yielded an ED50 (Mus musculus) of over 10 mg/kg and a Ki (Histamine H3 receptor [1]; read-out: Ki) of 0.56 µM.
For `COc1cccc(OCCCN2CCC(N3CCCCC3)CC2)c1`, the ED50 (Mus musculus) was over 20 mg/kg and the Ki (Histamine H3 receptor [1]; read-out: Ki) was over 10 µM.
Work on `c1ccc(CCCOCCCN2CCCCC2)cc1` yielded a Ki (Histamine H3 receptor [3]) of 0.0031 µM, an ED50 (Mus musculus) of 3.7 mg/kg and a Ki (Histamine H3 receptor [1]; read-out: pKi (converted)) of 0.00316 µM.
For `FC(F)(F)c1cccc(OCCN2CCC(N3CCCCC3)CC2)c1`, the Ki (Histamine H3 receptor [1]; read-out: Ki) was 0.164 µM.
`C[C@H]1[C@H]2CC[C@H]3[C@@H]4CC=C5C[C@@H](N(C)C)CC[C@]5(C)[C@H]4CC[C@]23CN1C` [CONESSINE] gave a Ki (Histamine H3 receptor [1]; read-out: pKi (converted)) of 0.00501 µM.
`c1ccc(CCCOCCCN2CCC(Cc3ccccc3)CC2)cc1` was tested, and the ED50 (Mus musculus) was over 10 mg/kg and the Ki (Histamine H3 receptor [1]; read-out: Ki) was 0.326 µM.
With `COc1cccc(OCCN2CCC(N3CCCCC3)CC2)c1` the Ki (Histamine H3 receptor [1]; read-out: Ki) was 0.132 µM.

Reference: ChEMBL document CHEMBL1152124, “Piperidine variations in search for non-imidazole histamine H(3) receptor ligands” (Bioorg Med Chem, 2008)
